Structures are written as SMILES.

These results are taken from ChEMBL document CHEMBL3797074, “Synthesis and optimization of N-heterocyclic pyridinones as catechol-O-methyltransferase (COMT) inhibitors” (Bioorg Med Chem Lett, 2016).

Series [1] deals with T1, Catechol O-methyltransferase (Homo sapiens, UniProt P21964).
T1 sequence (P21964 whole entry): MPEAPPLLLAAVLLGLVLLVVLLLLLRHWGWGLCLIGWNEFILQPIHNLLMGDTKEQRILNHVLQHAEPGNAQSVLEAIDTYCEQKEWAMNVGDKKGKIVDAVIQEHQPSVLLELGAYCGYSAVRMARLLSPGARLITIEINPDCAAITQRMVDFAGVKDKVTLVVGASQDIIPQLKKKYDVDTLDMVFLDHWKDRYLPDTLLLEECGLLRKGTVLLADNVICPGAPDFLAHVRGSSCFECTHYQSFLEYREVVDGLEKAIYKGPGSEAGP
The experiment in a line: Inhibition of recombinant human C-terminal His6-tagged MB-COMT expressed in Bacmid using SAM/dopamine as substrate preincubated for 2 hrs followed by substrate addition measured after 25 mins by SAC TAMRA tracer-based fluorescence polarization assay. Background: Fluorescence polarisation rises when a labelled molecule tumbles more slowly, as on binding a larger partner.

The target in series [2] is T1, Catechol O-methyltransferase. Description: Inhibition of recombinant human C-terminal His6-tagged soluble COMT transfected in Escherichia coli BL21-Gold (DE3) using SAM/dopamine as substrate preincubated for 2 hrs followed by substrate addition measured after 25 mins by SAC TAMRA tracer-based fluorescence polarization assay.
Series [3] can be described thus: Plasma clearance in rat at 0.5 mg/kg, iv. Format: ADME, organism-based. In outline: (§1)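 Rat PK after a single intravenous dose of 0.5 mg/kg given in DMSO. Plasma clearance, volume of distribution and half-life were derived from the plasma data.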
The nature of series [4]: Intrinsic clearance in human hepatocytes. Format: ADME, cell-based, Hepatocyte. To be noted: read-out: CLH.
Series [5] is described as follows: Intrinsic clearance in rat hepatocytes. To be noted: read-out: CLH. Format: ADME, cell-based, Hepatocyte.
Series [6] has as its target T2, Catechol O-methyltransferase (Rattus norvegicus, UniProt P22734).
T2 sequence (P22734 whole entry): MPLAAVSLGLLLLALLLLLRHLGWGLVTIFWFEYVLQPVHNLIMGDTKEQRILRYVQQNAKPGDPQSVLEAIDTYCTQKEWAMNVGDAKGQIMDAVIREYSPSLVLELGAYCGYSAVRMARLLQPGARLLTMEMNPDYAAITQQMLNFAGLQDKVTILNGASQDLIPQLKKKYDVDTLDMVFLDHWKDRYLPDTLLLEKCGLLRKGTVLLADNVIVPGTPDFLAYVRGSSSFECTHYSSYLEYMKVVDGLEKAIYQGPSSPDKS
The experiment in a line: Inhibition of recombinant rat C-terminal His10-tagged MB-COMT transfected in Escherichia coli BL21-CodonPlus(DE3)-RIPL using SAM/dopamine as substrate preincubated for 2 hrs followed by substrate addition measured after 25 mins by SAC TAMRA tracer-based fluorescence polarization assay.

A short description of series [7]: Plasma concentration in rat at 100 mg/kg, ip after 1 hr. Format: ADME, organism-based. The essentials: (§2)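 Rats dosed intraperitoneally at 30 or 100 mg/kg. Plasma and cerebrospinal fluid were sampled one hour after dosing, and drug concentrations were measured in each.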
Series [8] concerns Rattus norvegicus. The experiment in a line: In vivo inhibition of MB-COMT in ip dosed rat assessed as decrease in homovanillic acid level in cerebrospinal fluid after 1 hr. Format: functional, organism-based. In outline:
(§3)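 Rats were dosed intraperitoneally, and cerebrospinal fluid was collected one hour later. HVA and DOPAC levels were measured and compared with vehicle by ANOVA, with significance set at p<0.05.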

Series [9] in a line: Volume of distribution in rat at 0.5 mg/kg, iv. It is filed as ADME, organism-based. To be noted: in vivo. The essentials: as §1
A short description of series [10]: Drug uptake in rat cerebrospinal fluid at 100 mg/kg, ip after 1 hr. To be noted: read-out: Drug uptake. Format: ADME, organism-based. In outline: as §2
The test system of series [11] is Rattus norvegicus. Description: In vivo inhibition of MB-COMT in ip dosed rat assessed as increase in dihydroxyphenylacetic acid level in cerebrospinal fluid after 1 hr. It is filed as functional, organism-based. In outline:
as §3

The test system of a further series is Cerebrospinal fluid. Description: Drug uptake in rat cerebrospinal fluid at 30 mg/kg, ip after 1 hr. It is filed as ADME, organism-based. Particulars: in vivo, BLD = below limit of detection. In outline:
as §2

Series [12] in a line: Plasma concentration in rat at 30 mg/kg, ip after 1 hr. Format: ADME, organism-based. In outline:
as §2

Series [13] can be described thus: Half life in rat at 0.5 mg/kg, iv. Format: ADME, organism-based. To be noted: in vivo. In outline: as §1

One may read the IC50 as the concentration needed to halve the response being measured. In the case of `O=c1ccn(-c2nc(-c3ccccn3)cs2)cc1O`, the half-inhibitory concentration (IC50) in [1] and in series [2] was over 5000 nM each time.

What is called clearance is the volume of plasma or blood freed of the substance per unit of time. Low values mean a low capacity for elimination, high ones a high capacity for elimination. In series [3], `O=c1ccn(-c2cccc(-c3ccccc3)c2)cc1O` registered a clearance of 58 mL/min/kg. Also, the CLint scaled was determined as 320 mL/min/kg in series [4] and 583 mL/min/kg in series [5].

`Cc1cn2nc(-n3ccc(=O)c(O)c3)ccc2n1`: the values for the concentration for half-maximal inhibition (IC50) in [1] and in series [2] were over 5000 nM and 1670 nM, respectively.

Regarding `O=c1ccn(-c2cccc(-c3ccccc3)n2)cc1O`, the IC50 is 128 nM in series [1] and 2580 nM in series [2].

Consider `O=c1ccn(-c2nccc(-c3ccccc3)c2F)cc1O`, for which the figures for the IC50 in series [1] and in [2] were 55 nM and 946 nM, respectively.

For the compound `O=c1ccn(-c2ncccc2-c2ccccc2)cc1O`, the IC50 in series [1] and in series [2] was over 5000 nM each time.

`O=c1ccn(-c2cc(-c3ccc(Cl)c(Cl)c3)ccn2)cc1O`: in series [3], the clearance was 200 mL/min/kg. The 50% inhibitory concentration (IC50) is 35 nM in series [1] and 27 nM in series [6]. Further, in series [4], the CLint scaled worked out at 292 mL/min/kg.

As for `O=c1ccn(-c2cc(-c3ccncc3)ccn2)cc1O`, the concentration for half-maximal inhibition (IC50) in series [1] was 672 nM.

For the compound `O=c1ccn(-c2cc(-c3cccc(C(F)(F)F)n3)ccn2)cc1O`, the values for the IC50 in series [1] and in series [6] were 84 nM and 11 nM, respectively.

Regarding `O=c1ccn(-c2cc(-c3cnn(Cc4ccccc4)c3)ccn2)cc1O`, the IC50 in series [1] amounted to 49.5 nM; in series [6], 28 nM.

For `O=c1ccn(-c2cc(-c3ccccn3)ccn2)cc1O`, in [1], the IC50 amounted to 826 nM.

Take `O=c1ccn(-c2ccnc(-c3ccccc3)n2)cc1O`: the figures for the half-inhibitory concentration (IC50) in series [1] and in series [2] were 706 nM and 2050 nM, respectively.

One may read the Vd as a proportionality between amount in the body and measured concentration, not a real space. Read a low Vd as little distribution into tissue. In general, half-life refers to how long it takes for the measured level to halve. The low end stands for fast loss, the high end for slow loss. `O=c1ccn(-c2cc(-c3ccccc3)ccn2)cc1O`: the figures for the concentration at 1 h in [7], in series [10] and in [12] were 3600 nM, 410 nM and 70 nM, respectively. For the same compound, the inhibition entry in the series on Rattus norvegicus [8] and in the series on Rattus norvegicus [11] was “Dose-dependent effect” in each case. Moreover, the volume of distribution (Vd) in series [9] stood at 1.9 L/kg. In addition, in series [3], the clearance stood at 94 mL/min/kg. The results for the IC50 in [1], in series [2] and in [6] were 40 nM, 3020 nM and 15 nM, respectively. Moreover, the CLint scaled was 74 mL/min/kg in series [4] and 448 mL/min/kg in series [5]. Further, the Drug uptake entry in the series with Cerebrospinal fluid was “BLD”. The compound further showed a half-life in series [13] of 24 min.

For the compound `O=c1ccn(-c2nccc3ccccc23)cc1O`, the IC50 worked out at 962 nM in series [1] and 1270 nM in series [2].

Turning to `CC(C)(C)c1nc(-c2ccnc(-n3ccc(=O)c(O)c3)c2)cs1`, the figures for the IC50 in series [1] and in series [6] were 101 nM and 15 nM, respectively.

As for `O=c1ccn(-c2ccnc(-c3ccccc3)c2)cc1O`, the figures for the concentration for half-maximal inhibition (IC50) in series [1] and in series [2] were 456 nM and 2320 nM, respectively.

Regarding `O=c1ccn(-c2cc(-c3cccnc3)ccn2)cc1O`, the IC50 in [1] is 574 nM.
